# Results pooled from the literature.
# Protocols differ between the studies behind these lines.
# Target: Mitogen-activated protein kinase 8 (MAPK8, Homo sapiens, UniProt P45983)
Compound,test,setting,endpoint,result
COc1cc(Nc2cnc(C#N)c(O[C@H](C)CN(C)C)n2)ncc1-c1cnn(C)c1,"enzyme activity, inhibitor, radiometric",10 µM,remaining activity,93%
CCS(=O)(=O)c1cc2cc(C[C@](O)(CC(C)(C)c3ccc(F)cc3C(N)=O)C(F)(F)F)[nH]c2cn1,"cell-free assay, competition with immobilised ligand",1 µM,remaining binding,100%
Nc1nc(Nc2ccccc2)sc1C(=O)c1c(F)cccc1F,"enzyme activity, inhibitor",10 µM,remaining activity,75%
CC/C(=N\NC(=O)NCc1cccc(O)c1)c1ccc(O)c(C)c1O,"enzyme activity, inhibitor",0.1 µM,inhibition,-2.4%
Nc1ncnc2occ(-c3ccc(NC(=O)Nc4cc(C(F)(F)F)ccc4F)cc3)c12,"cell-free assay, inhibitor",20 µM,remaining signal,11%
Cn1c(=O)n(-c2ccc(C(C)(C)C#N)cc2)c2c3cc(-c4cnc5ccccc5c4)ccc3ncc21,"enzyme activity, inhibitor",10 µM,remaining activity,105%
FC(F)(F)Oc1cccc(-c2cnc3ccc(-c4ccncc4)nn23)c1,"enzyme activity, inhibitor, radiometric",5 µM,activity vs control,90%
CC(C)(O)[C@H]1CC[C@H](Nc2ccc3ncc(-c4cccc(C(F)(F)F)c4)n3n2)CC1,"enzyme activity, inhibitor",1 µM,remaining activity,107%
Cc1cnc(NC2CCOCC2)nc1-n1cnc(C(=O)NC(CN)c2cc(F)cc(Cl)c2)c1 (centres unmarked),"enzyme activity, inhibitor, radiometric",1 µM,remaining activity,56%
CC1(C)NC(=O)c2[nH]c3c(Cl)c(Cl)ccc3c2C1C#N (centres unmarked),"thermal stability, DSF",10 µM,ΔTm,0.8 °C
CN(C)C1CCN(CC#Cc2nn(C3CCCC3)c3nc(NCc4ccccc4)ncc23)C1 (centres unmarked),"enzyme activity, inhibitor, FRET",0.1 µM,inhibition,1%
N#CC(c1ccnc(NCCc2cccnc2)n1)c1nc2ccccc2s1 (centres unmarked),"enzyme activity, inhibitor",0.5 µM,remaining activity,87.6%
C[C@@H]1CN(c2cc(-c3nn(C)c4ccc(OC5(C)CC5)cc34)ncn2)C[C@H](C)O1,"cell-free assay, competition with immobilised ligand",1 µM,remaining binding,82%
Cc1ccc(NC(=O)c2ccc(C)c(C(F)(F)F)c2)cc1C#Cc1nn(C2CCC(O)CC2)c2ncnc(N)c12 (centres unmarked),cell-free assay,10 µM,remaining signal,35%
Cc1ccc(C(=O)NCc2ccsc2)cc1C#Cc1cn(C(C)C)c2ncnc(N)c12,"enzyme activity, inhibitor",1 µM,activity vs control,103%
Cn1c2c(c3ccc(Cl)c(Cl)c31)C(C#N)C1(CCOCC1)NC2=O (centres unmarked),"thermal stability, DSF",10 µM,ΔTm,-0.1 °C
CNCc1ccc(-c2cc(-c3nc(-c4ccc(S(=O)(=O)C(C)C)cc4)cnc3N)on2)cc1,"enzyme activity, inhibitor",2 µM,inhibition,8%
Cc1ccc(C(=O)Nc2ccc(CN3CCN(C)CC3)c(C(F)(F)F)c2)cc1C#Cc1cnc2cccnn12,"enzyme activity, inhibitor",23.5 nM,remaining activity,82%
NS(=O)(=O)c1cc(NC(=O)C2(c3ccccc3Cl)CC2)ccc1Oc1cccc(Cl)c1,"cell-free assay, competition with immobilised ligand",1 µM,remaining binding,100%
CCN(CC)CCNC(=O)c1c(C)[nH]c(/C=C2\C(=O)Nc3ccc(F)cc32)c1C,cell-free assay,0.5 µM,remaining signal,91.8%
CCOCCn1cc(C(=O)Nc2ccc(-n3nc(-c4cccnc4)cc3C(F)(F)F)cn2)ccc1=O,"cell-free assay, competition with immobilised ligand",1 µM,remaining binding,72%
CCC1(CC)NC(=O)c2c(c3ccc(Cl)c(Cl)c3n2C)C1C#N (centres unmarked),"thermal stability, DSF",10 µM,ΔTm,0.3 °C
COc1cc2ncnc(Nc3ccc(Oc4ccccc4)cc3C)c2cc1OC,"enzyme activity, inhibitor",1 µM,inhibition,1%
CC1=C(C#N)C(c2ccc3c(c2)c(NC(=O)c2ccccc2C)nn3C)C(C#N)=C(C)N1,"cell-free assay, competition with immobilised ligand",1 µM,remaining binding,88%
CCN1CCC2(CC1)NC(=O)c1c(c3ccc(Cl)c(Cl)c3n1C)C2C#N (racemic),"thermal stability, DSF",10 µM,ΔTm,0.6 °C
CC1=C(C#N)[C@@H](c2ccc3[nH]nc(C)c3c2)C(C#N)=C(c2ccc(Cl)cc2)N1,"cell-free assay, competition with immobilised ligand",1 µM,remaining binding,65.2%
Cn1c2c(c3ccc(Cl)c(Cl)c31)C(C#N)C(C)(C)NC2=O (centres unmarked),"thermal stability, DSF",10 µM,ΔTm,1.3 °C
COc1cc(-c2cc(-c3ccc(N4CCNCC4)cc3)cnc2C)cc(OC)c1OC,"enzyme activity, inhibitor",0.1 µM,inhibition,0%
COc1ccc2c(c1)O[C@H](c1ccc(OC)c(OC)c1)C[C@@H]2NC(=O)C1(c2ccc3c(c2)OC(F)(F)O3)CC1,"cell-free assay, competition with immobilised ligand",1 µM,remaining binding,96%
CC(C)(C)c1nc2c(s1)c1nc(N)ncc1c1ccc(NS(=O)(=O)c3c(F)cccc3F)c(F)c12,"enzyme activity, inhibitor, radiometric",1 µM,remaining activity,75%
c1ccc(N2CCN(Cc3nc4ccccc4[nH]3)CC2)nc1,"binding, competition with immobilised ligand",1 µM,remaining binding,100%
N#Cc1c(NC(=O)c2cccc3ccccc23)sc2c1CCCC2,cell-free assay,0.5 µM,remaining signal,87.3%
COc1cc(/C=C/C(=O)CC(=O)/C=C/c2ccc(O)c(OC)c2)ccc1O,"enzyme activity, inhibitor",1 µM,activity vs control,99%
O=C1Nc2ccc(Cl)cc2C1=Cc1cc(Cl)c(O)c(Cl)c1,cell-free assay,0.5 µM,remaining signal,82.8%
O=C(Nc1cnn(-c2csc(C(=O)NC3COC3)c2)c1)Nc1ccccc1Cl,"enzyme activity, inhibitor",5 µM,remaining activity,57.6%
